These results are taken from ChEMBL document CHEMBL1131001, “Syntheses and anticholinesterase activities of (3aS)-N1, N8-bisnorphenserine, (3aS)-N1,N8-bisnorphysostigmine, their antipodal isomers, and other potential metabolites of phenserine” (J Med Chem, 1998).

Assay [1] has as its target T1, Acetylcholinesterase (Homo sapiens, UniProt P22303). In words: Anticholinesterase activity against erythrocyte acetylcholinesterase (AChE) in humans. An outline of the steps:
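Human red blood cells, freshly collected, were washed five times in isotonic saline, lysed in 0.1 M Na3PO4 pH 7.4 with 0.5% Triton-X, and diluted 1:200. Compounds in half-log dilutions from 0.3 nM were preincubated with enzyme for 30 min at room temperature in pH 8.0 phosphate.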

In assay [2] the target is T2, Cholinesterase (Homo sapiens, UniProt P06276). Briefly: Anticholinesterase activity against plasma Butyrylcholinesterase (BChE) in humans. It counts as cell-free.
Assay [3] deals with T1, Acetylcholinesterase. Briefly: Anticholinesterase activity against erythrocyte acetylcholinesterase (AChE) in humans.(no detectable activity at 3*10e-5 M).
In assay [4] the target is T2, Cholinesterase. Briefly: Anticholinesterase activity against plasma Butyrylcholinesterase (BChE) in humans.(no detectable activity at 3*10e-5 M). It counts as cell-free.

pIC50: −log10 of the molar value.

T1 sequence (P22303 whole entry): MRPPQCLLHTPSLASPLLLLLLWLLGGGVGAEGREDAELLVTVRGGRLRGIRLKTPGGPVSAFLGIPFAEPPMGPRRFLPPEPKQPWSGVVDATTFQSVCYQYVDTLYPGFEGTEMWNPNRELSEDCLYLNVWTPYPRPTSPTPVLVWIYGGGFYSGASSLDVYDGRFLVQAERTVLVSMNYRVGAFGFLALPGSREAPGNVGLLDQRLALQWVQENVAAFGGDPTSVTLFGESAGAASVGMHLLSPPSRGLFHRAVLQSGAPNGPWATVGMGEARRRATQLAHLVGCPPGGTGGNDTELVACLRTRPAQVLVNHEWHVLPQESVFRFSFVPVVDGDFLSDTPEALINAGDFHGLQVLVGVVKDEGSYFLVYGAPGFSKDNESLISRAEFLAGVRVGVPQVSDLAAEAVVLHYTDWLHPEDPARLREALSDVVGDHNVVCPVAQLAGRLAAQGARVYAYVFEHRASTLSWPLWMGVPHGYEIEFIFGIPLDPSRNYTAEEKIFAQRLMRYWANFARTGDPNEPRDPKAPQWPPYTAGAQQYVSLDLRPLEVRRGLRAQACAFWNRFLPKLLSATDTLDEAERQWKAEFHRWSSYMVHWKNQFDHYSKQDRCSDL
T2 sequence (P06276 whole entry): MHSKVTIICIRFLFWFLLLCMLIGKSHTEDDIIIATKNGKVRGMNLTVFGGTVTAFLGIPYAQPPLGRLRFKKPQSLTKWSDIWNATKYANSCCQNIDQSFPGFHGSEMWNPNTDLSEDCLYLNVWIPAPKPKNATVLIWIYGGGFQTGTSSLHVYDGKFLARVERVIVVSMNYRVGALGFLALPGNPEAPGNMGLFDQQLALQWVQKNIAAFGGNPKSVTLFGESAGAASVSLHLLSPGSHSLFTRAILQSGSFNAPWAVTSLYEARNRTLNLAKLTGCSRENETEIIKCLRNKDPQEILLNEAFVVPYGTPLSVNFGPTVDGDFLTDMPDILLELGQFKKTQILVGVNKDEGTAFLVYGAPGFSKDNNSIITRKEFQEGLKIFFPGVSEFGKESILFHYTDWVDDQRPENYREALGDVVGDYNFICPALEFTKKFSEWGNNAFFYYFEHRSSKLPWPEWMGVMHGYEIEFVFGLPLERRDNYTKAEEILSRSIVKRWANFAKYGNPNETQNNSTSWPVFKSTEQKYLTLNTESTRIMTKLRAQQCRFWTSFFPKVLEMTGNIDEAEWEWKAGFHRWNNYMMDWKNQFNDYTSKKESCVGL

One may read the pIC50 as the negative decadic logarithm of the IC50, by convention in mol/L. As to `CNC(=O)Oc1ccc2c(c1)[C@]1(C)CCNC1N2` (stereo not given in full), the results for the pIC50 against Acetylcholinesterase [1] and on Cholinesterase [2] were 7.96 and 8.62, respectively. As for `CNC(=O)Oc1ccc2c(c1)[C@@]1(C)CCNC1N2` (stereo not given in full), the pIC50 was 5.83 at Acetylcholinesterase [1] and 6.63 on Cholinesterase [2]. Turning to `C[C@@]12CCN(Cc3ccccc3)C1N(Cc1ccccc1)c1ccc(OC(=O)Nc3ccccc3)cc12` (single isomer, unassigned; (-)), the results for the pIC50 against Acetylcholinesterase [1] and on Cholinesterase [2] were 4.39 and 6.29, respectively. Take `C[C@]12CCN(Cc3ccccc3)C1N(Cc1ccccc1)c1ccc(OC(=O)Nc3ccccc3)cc12` (stereo not given in full): the IC50 result against Acetylcholinesterase [3] and against Cholinesterase [4] was “No detectable activity” in each case. Take `C[C@]12CCNC1Nc1ccc(OC(=O)Nc3ccccc3)cc12` (stereo not given in full): the pIC50 against Acetylcholinesterase [1] is 6.64; at Cholinesterase [2], 6.02. Take `CNC(=O)Oc1ccc2c(c1)[C@@]1(C)CCN(Cc3ccccc3)C1N2Cc1ccccc1` (stereo not given in full): the pIC50 was 5.45 against Acetylcholinesterase [1] and 6.11 against Cholinesterase [2]. The molecule `C[C@@]12CCNC1Nc1ccc(OC(=O)Nc3ccccc3)cc12` (stereo not given in full) had a pIC50 at Cholinesterase [2] of 6.05.

In turn, `CN1c2ccc(OC(=O)Nc3ccccc3)cc2[C@]2(C)CCNC12` (stereo not given in full) had a pIC50 on Cholinesterase [2] of 6.21. Take `CN1CC[C@@]2(C)c3cc(O)ccc3N(C)[C@@H]12`: the IC50 entry against Acetylcholinesterase [3] and against Cholinesterase [4] was “No detectable activity” each time. Regarding `CN1CC[C@@]2(C)C3=CC(=O)C(=O)C=C3N(C)C12` (stereo not given in full), the IC50 entry at Acetylcholinesterase [3] and at Cholinesterase [4] was “No detectable activity” throughout. Take `CNC(=O)Oc1ccc2c(c1)[C@]1(C)CCN(Cc3ccccc3)C1N2Cc1ccccc1` (stereo not given in full): the pIC50 against Acetylcholinesterase [1] is 5.96; on Cholinesterase [2], 8.09.
